The record followed here is ChEMBL document CHEMBL3425433, “Discovery of bicyclic pyrazoles as class III histone deacetylase SIRT1 and SIRT2 inhibitors” (Bioorg Med Chem Lett, 2015).

Each structure is given as a SMILES string. The source made the active and inactive calls. The rule behind the calls is not given here.

In assay [1] the target is T1, NAD-dependent protein deacetylase sirtuin-1 (Homo sapiens) (UniProt Q96EB6).
T1 sequence (whole entry): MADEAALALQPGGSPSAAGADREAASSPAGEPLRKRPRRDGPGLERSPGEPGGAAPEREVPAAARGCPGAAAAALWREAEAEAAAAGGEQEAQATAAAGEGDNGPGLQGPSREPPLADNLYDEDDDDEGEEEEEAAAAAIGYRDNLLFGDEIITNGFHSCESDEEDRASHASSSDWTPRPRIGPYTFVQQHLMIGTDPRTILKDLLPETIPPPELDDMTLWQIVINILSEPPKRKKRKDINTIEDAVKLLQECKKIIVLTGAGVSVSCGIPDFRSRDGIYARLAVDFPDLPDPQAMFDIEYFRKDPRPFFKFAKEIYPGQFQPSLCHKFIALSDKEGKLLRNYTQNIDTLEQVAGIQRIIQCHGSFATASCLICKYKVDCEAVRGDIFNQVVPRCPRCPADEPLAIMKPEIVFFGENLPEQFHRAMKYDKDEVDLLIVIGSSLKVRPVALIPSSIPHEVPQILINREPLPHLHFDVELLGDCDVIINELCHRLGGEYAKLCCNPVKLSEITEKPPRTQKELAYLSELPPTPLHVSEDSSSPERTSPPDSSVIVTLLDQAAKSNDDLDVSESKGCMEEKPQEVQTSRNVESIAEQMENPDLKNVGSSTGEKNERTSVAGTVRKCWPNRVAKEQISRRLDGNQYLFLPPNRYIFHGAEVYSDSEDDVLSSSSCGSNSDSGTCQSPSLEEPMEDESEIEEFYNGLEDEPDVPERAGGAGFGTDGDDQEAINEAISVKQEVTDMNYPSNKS
Kind of assay: Inhibition of His-tagged human recombinant SIRT1 expressed in Escherichia coli at 20 uM using Cbz-Lys(Ac)-AMC as substrate by fluorescence assay. In outline:
(§1)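 Fluorescence deacetylase assay with in-house Cbz-Lys(Ac)-AMC substrate. Values are means of three experiments on racemic material. Single-point lines were tested at 20 µM, and less than 20% inhibition was scored as no inhibition.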

Assay [2] has as its target T2, NAD-dependent protein deacetylase sirtuin-2 (Homo sapiens) (UniProt Q8IXJ6).
T2 sequence (whole entry): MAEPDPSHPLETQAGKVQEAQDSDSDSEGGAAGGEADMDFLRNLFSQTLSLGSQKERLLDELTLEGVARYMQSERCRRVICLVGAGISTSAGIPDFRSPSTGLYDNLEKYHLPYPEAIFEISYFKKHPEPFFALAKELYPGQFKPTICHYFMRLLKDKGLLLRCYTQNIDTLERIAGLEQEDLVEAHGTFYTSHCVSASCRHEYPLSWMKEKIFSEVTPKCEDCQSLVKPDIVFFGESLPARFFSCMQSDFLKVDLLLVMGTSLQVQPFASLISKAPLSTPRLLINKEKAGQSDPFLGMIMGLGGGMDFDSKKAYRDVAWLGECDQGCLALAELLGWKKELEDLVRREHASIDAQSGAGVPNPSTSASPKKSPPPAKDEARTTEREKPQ
In words: Inhibition of His-tagged human recombinant SIRT2 expressed in Escherichia coli at 20 uM using Cbz-Lys(Ac)-AMC as substrate by fluorescence assay. In outline: as §1

Another assay deals with Histone deacetylase 1 (Homo sapiens, UniProt Q13547). Kind of assay: Inhibition of HDAC1 (unknown origin).
Another assay addresses Histone deacetylase 2 (Homo sapiens, UniProt Q92769). In words: Inhibition of HDAC2 (unknown origin).
The target in assay [3] is T3, Histone deacetylase 8 (Homo sapiens) (UniProt Q9BY41).
T3 sequence (whole entry): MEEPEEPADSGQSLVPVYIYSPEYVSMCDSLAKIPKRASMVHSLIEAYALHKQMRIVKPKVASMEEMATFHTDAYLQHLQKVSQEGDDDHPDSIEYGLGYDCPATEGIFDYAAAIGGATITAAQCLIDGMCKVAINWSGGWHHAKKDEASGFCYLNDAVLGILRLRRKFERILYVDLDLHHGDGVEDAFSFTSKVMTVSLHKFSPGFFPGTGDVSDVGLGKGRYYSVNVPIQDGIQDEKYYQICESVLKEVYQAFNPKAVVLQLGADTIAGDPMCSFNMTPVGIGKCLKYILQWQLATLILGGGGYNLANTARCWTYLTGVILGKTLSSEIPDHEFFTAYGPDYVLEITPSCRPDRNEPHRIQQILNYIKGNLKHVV
Kind of assay: Inhibition of HDAC8 (unknown origin).

For assay [4], the target named is Histone deacetylase 4 (Homo sapiens) (UniProt P56524). Kind of assay: Inhibition of HDAC4 (unknown origin).
Assay [5] deals with Histone deacetylase 5 (Homo sapiens) (UniProt Q9UQL6). Kind of assay: Inhibition of HDAC5 (unknown origin).
In assay [6] the target is T4, Histone deacetylase 7 (Homo sapiens) (UniProt Q8WUI4).
T4 sequence (whole entry): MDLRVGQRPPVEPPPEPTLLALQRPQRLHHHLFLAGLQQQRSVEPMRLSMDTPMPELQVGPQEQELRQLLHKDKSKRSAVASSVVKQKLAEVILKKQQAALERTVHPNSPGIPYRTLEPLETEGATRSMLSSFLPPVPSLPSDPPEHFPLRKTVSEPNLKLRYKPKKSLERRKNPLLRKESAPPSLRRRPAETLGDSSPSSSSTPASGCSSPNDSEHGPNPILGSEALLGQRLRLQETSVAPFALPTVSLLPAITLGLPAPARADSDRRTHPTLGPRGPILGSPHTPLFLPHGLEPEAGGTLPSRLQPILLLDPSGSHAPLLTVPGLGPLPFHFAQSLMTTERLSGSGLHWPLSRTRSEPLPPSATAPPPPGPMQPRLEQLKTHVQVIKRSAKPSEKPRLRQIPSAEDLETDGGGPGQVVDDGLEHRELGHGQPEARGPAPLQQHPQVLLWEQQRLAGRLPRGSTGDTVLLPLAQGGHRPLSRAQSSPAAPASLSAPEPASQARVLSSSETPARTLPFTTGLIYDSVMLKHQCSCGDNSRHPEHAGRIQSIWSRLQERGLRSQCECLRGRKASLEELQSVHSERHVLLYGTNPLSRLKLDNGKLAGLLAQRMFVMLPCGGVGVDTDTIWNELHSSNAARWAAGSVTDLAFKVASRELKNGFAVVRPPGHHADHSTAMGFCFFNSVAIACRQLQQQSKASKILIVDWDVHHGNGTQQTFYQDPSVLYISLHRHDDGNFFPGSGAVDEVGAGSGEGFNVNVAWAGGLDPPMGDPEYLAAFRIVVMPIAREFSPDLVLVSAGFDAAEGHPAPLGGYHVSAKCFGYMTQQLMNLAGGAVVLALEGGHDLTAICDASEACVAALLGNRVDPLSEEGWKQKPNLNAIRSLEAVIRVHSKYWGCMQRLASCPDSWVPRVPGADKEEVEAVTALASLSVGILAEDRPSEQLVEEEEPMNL
In words: Inhibition of HDAC7 (unknown origin).

Chain of Histone deacetylase 4 (Homo sapiens) (P56524 whole entry): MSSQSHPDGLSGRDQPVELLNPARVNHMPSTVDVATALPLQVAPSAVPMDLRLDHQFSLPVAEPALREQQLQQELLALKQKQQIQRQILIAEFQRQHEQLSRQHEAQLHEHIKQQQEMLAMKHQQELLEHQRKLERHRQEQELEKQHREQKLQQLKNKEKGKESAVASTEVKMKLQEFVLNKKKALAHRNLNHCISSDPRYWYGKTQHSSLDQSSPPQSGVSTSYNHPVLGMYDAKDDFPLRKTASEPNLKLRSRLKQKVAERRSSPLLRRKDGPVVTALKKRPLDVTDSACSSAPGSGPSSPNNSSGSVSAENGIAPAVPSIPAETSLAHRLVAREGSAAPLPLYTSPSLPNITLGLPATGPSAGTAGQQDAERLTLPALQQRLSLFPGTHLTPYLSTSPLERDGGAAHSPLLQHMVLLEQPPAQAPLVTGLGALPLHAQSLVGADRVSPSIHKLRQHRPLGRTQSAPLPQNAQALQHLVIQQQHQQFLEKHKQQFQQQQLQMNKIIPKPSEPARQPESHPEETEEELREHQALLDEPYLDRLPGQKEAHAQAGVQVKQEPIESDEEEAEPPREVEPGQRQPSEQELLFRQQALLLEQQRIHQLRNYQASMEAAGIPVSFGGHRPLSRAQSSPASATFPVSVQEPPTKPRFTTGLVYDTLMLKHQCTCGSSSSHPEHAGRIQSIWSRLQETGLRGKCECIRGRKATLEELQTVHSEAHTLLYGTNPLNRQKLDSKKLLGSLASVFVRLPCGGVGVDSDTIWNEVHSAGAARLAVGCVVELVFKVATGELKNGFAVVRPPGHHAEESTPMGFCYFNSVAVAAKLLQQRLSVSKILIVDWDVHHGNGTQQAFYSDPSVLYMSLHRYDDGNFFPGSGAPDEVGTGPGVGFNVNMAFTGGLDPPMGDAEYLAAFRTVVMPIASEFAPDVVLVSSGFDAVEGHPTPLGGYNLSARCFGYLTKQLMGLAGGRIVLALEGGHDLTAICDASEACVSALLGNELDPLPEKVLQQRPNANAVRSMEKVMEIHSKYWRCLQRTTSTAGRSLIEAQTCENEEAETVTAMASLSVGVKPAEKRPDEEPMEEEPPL
Chain of Histone deacetylase 5 (Homo sapiens) (Q9UQL6 whole entry): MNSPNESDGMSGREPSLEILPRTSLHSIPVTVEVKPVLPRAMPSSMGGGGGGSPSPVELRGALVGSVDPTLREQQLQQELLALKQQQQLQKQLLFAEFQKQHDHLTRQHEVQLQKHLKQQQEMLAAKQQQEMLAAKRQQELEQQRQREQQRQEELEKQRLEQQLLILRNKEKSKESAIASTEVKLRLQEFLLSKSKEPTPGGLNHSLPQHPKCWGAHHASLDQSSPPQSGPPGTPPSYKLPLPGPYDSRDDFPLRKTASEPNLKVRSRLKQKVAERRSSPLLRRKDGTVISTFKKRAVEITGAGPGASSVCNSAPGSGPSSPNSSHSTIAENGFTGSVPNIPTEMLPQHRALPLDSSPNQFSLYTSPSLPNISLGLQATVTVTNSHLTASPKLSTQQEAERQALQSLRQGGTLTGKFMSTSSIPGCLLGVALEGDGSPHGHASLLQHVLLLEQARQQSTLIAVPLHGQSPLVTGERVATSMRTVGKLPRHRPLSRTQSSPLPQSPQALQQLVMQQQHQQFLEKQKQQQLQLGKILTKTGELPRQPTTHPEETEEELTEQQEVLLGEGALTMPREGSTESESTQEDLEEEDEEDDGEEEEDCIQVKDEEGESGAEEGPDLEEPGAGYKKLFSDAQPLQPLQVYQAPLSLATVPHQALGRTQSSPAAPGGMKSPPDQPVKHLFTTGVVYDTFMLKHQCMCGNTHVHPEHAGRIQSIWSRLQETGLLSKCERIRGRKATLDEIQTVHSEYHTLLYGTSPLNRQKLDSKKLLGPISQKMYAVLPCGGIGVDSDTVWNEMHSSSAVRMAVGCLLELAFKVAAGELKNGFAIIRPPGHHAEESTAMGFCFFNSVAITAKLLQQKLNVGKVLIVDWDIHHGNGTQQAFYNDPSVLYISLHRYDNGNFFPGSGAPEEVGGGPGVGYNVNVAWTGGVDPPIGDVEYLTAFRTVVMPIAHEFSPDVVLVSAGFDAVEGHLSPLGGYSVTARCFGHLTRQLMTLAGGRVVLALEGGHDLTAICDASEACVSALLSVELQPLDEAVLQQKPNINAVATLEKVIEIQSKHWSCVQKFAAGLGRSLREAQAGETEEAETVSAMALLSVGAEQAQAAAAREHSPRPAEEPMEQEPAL
Chain of Histone deacetylase 1 (Q13547 whole entry): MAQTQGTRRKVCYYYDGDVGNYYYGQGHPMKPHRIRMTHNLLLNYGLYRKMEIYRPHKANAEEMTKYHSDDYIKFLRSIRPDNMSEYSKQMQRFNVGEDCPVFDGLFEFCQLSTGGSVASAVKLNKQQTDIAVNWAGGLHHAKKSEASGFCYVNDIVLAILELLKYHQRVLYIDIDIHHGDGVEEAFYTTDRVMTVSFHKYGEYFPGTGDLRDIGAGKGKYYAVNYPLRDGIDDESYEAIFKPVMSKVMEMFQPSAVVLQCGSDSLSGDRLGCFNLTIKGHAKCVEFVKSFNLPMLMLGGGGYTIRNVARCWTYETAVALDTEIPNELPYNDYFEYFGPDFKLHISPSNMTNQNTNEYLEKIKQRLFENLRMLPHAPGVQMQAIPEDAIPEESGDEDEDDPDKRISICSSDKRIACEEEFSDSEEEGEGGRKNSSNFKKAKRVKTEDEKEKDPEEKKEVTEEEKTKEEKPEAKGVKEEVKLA
Chain of Histone deacetylase 2 (Q92769 whole entry): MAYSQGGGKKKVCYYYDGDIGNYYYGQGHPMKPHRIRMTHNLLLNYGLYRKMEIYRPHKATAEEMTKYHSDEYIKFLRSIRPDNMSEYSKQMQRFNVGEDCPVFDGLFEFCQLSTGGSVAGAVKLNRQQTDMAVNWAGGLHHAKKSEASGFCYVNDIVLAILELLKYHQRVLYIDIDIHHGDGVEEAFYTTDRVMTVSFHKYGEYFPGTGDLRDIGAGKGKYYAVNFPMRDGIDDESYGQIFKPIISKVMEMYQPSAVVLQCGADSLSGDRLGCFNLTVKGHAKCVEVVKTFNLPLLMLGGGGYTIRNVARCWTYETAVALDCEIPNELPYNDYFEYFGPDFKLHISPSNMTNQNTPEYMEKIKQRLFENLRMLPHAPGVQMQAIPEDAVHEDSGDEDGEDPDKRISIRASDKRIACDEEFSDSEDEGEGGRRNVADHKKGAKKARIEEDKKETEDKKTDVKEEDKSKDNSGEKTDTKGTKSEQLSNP

What is called inhibition is the change of the read-out against control, counted positive when it falls. As to `Cn1c(-c2n[nH]c3c2CCCC3C(N)=O)cc2cc(Cl)ccc21` (racemic), the inhibition was 31% in assay [1] and 51% in assay [2]. The inhibition entry (on Histone deacetylase 1; on Histone deacetylase 2; in assay [3]; in assay [4]; in assay [5]; in assay [6]) was “inactive” in each case.
As for `NC(=O)C1CCCc2c(-c3ccccc3Cl)n[nH]c21` (racemic), the results for the inhibition in assay [1] and in assay [2] were under 20% and 11%, respectively. Also, the inhibition entry (on Histone deacetylase 1; on Histone deacetylase 2; in assay [3]; in assay [4]; in assay [5]; in assay [6]) was “inactive” throughout.
On to `CC1(C)CCC(C(N)=O)c2[nH]nc(-c3ccc(Cl)cc3)c21` (racemic), for which the inhibition in assay [1] and in assay [2] was under 20% each time. For the same compound, the inhibition result (at Histone deacetylase 1; at Histone deacetylase 2; in assay [3]; in assay [4]; in assay [5]; in assay [6]) was “inactive” in each case.
For `CC1(C)Cc2c(-c3cc4ccccc4s3)n[nH]c2C(C(N)=O)C1` (racemic), the values for the inhibition in assay [1] and in assay [2] were 53% and 67%, respectively. The inhibition result (on Histone deacetylase 1; at Histone deacetylase 2; in assay [3]; in assay [4]; in assay [5]; in assay [6]) was “inactive” each time.
On to `NC(=O)C1CCCc2c(-c3csc4ccccc34)n[nH]c21` (racemic), for which the inhibition in assay [1] amounted to 48%; in assay [2], 44%. Moreover, the inhibition entry (on Histone deacetylase 1; at Histone deacetylase 2; in assay [3]; in assay [4]; in assay [5]; in assay [6]) was “inactive” in each case.
`CNC(=O)C1CCCc2c(-c3ccc(Cl)cc3)n[nH]c21` (racemic): the inhibition in assay [1] and in assay [2] was under 20% each time. For the same compound, the inhibition result (at Histone deacetylase 1; at Histone deacetylase 2; in assay [3]; in assay [4]; in assay [5]; in assay [6]) was “inactive” throughout.
With `CC1(C)Cc2c(-c3ccc(Br)cc3)n[nH]c2C(C(N)=O)C1` (racemic), the inhibition in assay [1] came out at 56%; in assay [2], 42%. The inhibition result (at Histone deacetylase 1; on Histone deacetylase 2; in assay [3]; in assay [4]; in assay [5]; in assay [6]) was “inactive” in each case.
For the compound `Cn1c(-c2n[nH]c3c2CC(C)(C)CC3C(N)=O)cc2ccccc21` (racemic), the inhibition in assay [1] and in assay [2] was under 20% in each case. The inhibition entry (on Histone deacetylase 1; on Histone deacetylase 2; in assay [3]; in assay [4]; in assay [5]; in assay [6]) was “inactive” in each case.
